Data set [1] concerns Escherichia coli. The experiment in a line: Antibacterial activity against Escherichia coli ATCC 35218 assessed as growth inhibition after 16-20 hrs by CLSI method. Format: functional, organism-based.
Data set [2] concerns Cryptococcus neoformans. Briefly: Antifungal activity against Cryptococcus neoformans ATCC 90113 assessed as growth inhibition after 70-74 hrs by CLSI method. Type of data set: functional, organism-based.
Data set [3] relates to BT-549. Briefly: Cytotoxicity against human BT549 cells assessed as cell viability after 48 hrs by neutral red uptake assay. Format: cell-based. The note with it: bt-549, 48 h. Summed up: (§1)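 Neutral red uptake assay on human cancer lines (SK-MEL, KB, BT-549, SK-OV-3) and noncancerous mammalian cells (VERO, LLC-PK1). Highest tested concentration was 10 µg/mL.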
In data set [4] the test system is SK-MEL. The experiment in a line: Cytotoxicity against human SK-MEL cells assessed as cell viability after 48 hrs by neutral red uptake assay. Format: cell-based. Summed up: as §1
In data set [5] the test system is SK-OV-3. The experiment in a line: Cytotoxicity against human SKOV3 cells assessed as cell viability after 48 hrs by neutral red uptake assay. Type of data set: cell-based. To be noted: sk-ov-3, 48 h. The gist of the method:
as §1

The test system of data set [6] is Nakaseomyces glabratus. Briefly: Antifungal activity against Candida glabrata assessed as growth inhibition. Format: functional, organism-based.
Data set [7] deals with Candida albicans. Briefly: Antifungal activity against Candida albicans assessed as growth inhibition. Format: functional, organism-based.
The test system of data set [8] is KB. Briefly: Cytotoxicity against human KB cells assessed as cell viability after 48 hrs by neutral red uptake assay. Format: cell-based. Summed up: as §1
The subject of data set [9] is Vero. Briefly: Cytotoxicity against african green monkey Vero cells assessed as cell viability after 48 hrs by neutral red uptake assay. Format: cell-based. The note with it: chlorocebus sabaeus. The gist of the method: as §1
Data set [10] has as its system LLC-PK1. The experiment in a line: Cytotoxicity against pig LLC-PK1 cells assessed as cell viability after 48 hrs by neutral red uptake assay. The note with it: llc-pk1, 48 h. Type of data set: cell-based, Sus scrofa. The gist of the method:
as §1

The subject of data set [11] is Pichia kudriavzevii. The experiment in a line: Antifungal activity against Candida krusei assessed as growth inhibition. Format: functional, organism-based.
Data set [12] relates to Aspergillus fumigatus. Briefly: Antifungal activity against Aspergillus fumigatus assessed as growth inhibition. Type of data set: functional, organism-based.
Where [13] appears, read: Cryptococcus neoformans, ATCC 90113, read-out: IC50.

In brackets after ≈: the same amount, converted by molar mass. Activity calls are given as the source filed them. No rule for the calls is given here. Residues, ends and D or L forms follow the SMILES beside them. *: point of attachment. Boc = CC(C)(C)OC(=O)*; NHBn = c1ccc(CN*)cc1

A word on the IC50: it is the concentration needed to halve the response being measured. Regarding `COC(=O)[C@H](CCCNC(=N)N)NC(=O)[C@H](Cc1c[nH]cn1)NC(=O)OC(C)(C)C` (Boc-His-Arg-OMe), the “growth inhibition (GI)” value in data set [1], in data set [6], in data set [7], in data set [11] and in data set [12] was “inactive” each time. Further, the half-inhibitory concentration (IC50) result in [2] is reported as “Not Active”. The MFC result in [2] is “inactive”. Moreover, the MIC result in data set [2] was “inactive”. Further, the Activity in data set [3], in [4], in data set [5], in [8], in data set [9] and in data set [10] was > 10 µg/mL throughout.
Regarding `COC(=O)[C@H](Cc1c[nH]c(-c2ccc(C(C)(C)C)cc2)n1)NC(=O)[C@@H](N)Cc1c[nH]c2ccccc12`, the “growth inhibition (GI)” value in data set [1], in data set [6], in [7], in data set [11] and in [12] was “inactive” in each case. Further, the MFC entry in data set [2] is “inactive”. In addition, the MIC entry in data set [2] is “inactive”. For the same compound, the IC50 in [2] (setting [13]) was determined as 18.8 µg/mL (≈ 38.6 µM). In addition, the Activity in data set [3], in data set [4], in [5], in [8], in [9] and in data set [10] was > 10 µg/mL in each case.
In the case of `COC(=O)[C@H](CCCNC(=N)N)NC(=O)[C@H](Cc1c[nH]c(-c2ccc(C)cc2)n1)NC(=O)OC(C)(C)C`, the “growth inhibition (GI)” value in data set [1], in data set [6], in data set [7], in [11] and in data set [12] was “inactive” each time. Also, the MFC result in data set [2] is “inactive”. Also, in data set [2], the MIC entry was “inactive”. Also, the IC50 in data set [2] (setting [13]) is 16.9 µg/mL (≈ 32.9 µM). The Activity in [3], in [4], in data set [5], in data set [8], in data set [9] and in data set [10] was > 10 µg/mL throughout.
Turning to `COC(=O)[C@H](CCCNC(=N)N)NC(=O)[C@@H](N)Cc1c[nH]c(-c2ccc(C)cc2)n1`, the “growth inhibition (GI)” value in data set [1], in data set [6], in data set [7], in data set [11] and in [12] was “inactive” throughout. Also, in data set [2], the IC50 result is “Not Active”. Further, in data set [2], the MFC result is “inactive”. In [2], the MIC result is “inactive”. Further, the Activity in data set [3], in data set [4], in [5], in data set [8], in data set [9] and in data set [10] was > 10 µg/mL each time.
Regarding `COC(=O)[C@H](Cc1c[nH]c(-c2ccccc2)n1)NC(=O)[C@H](Cc1c[nH]c2ccccc12)NC(=O)OC(C)(C)C`, the “growth inhibition (GI)” value in data set [1], in data set [6], in [7], in data set [11] and in data set [12] was “inactive” in each case. Further, the IC50 result in data set [2] is recorded as “Not Active”. For the same compound, the MFC result in data set [2] is “inactive”. For the same compound, in [2], the MIC result is “inactive”. Also, the Activity in data set [3], in data set [4], in [5], in data set [8], in data set [9] and in data set [10] was > 10 µg/mL in each case.
Turning to `CC(C)(C)OC(=O)N[C@@H](Cc1c[nH]cn1)C(=O)N[C@@H](CCCNC(=N)N)C(=O)NCc1ccccc1` (Boc-His-Arg-NHBn), the “growth inhibition (GI)” value in [1], in data set [6], in data set [7], in [11] and in [12] was “inactive” in each case. For the same compound, the IC50 result in data set [2] is recorded as “Not Active”. Moreover, in [2], the MFC result was “inactive”. Moreover, the MIC entry in [2] is “inactive”. Further, the Activity in data set [3], in data set [4], in [5], in data set [8], in data set [9] and in [10] was > 10 µg/mL throughout.
As for `CC(C)(C)OC(=O)N[C@@H](Cc1c[nH]c2ccccc12)C(=O)N[C@@H](Cc1c[nH]cn1)C(=O)NCc1ccccc1` (Boc-Trp-His-NHBn), the “growth inhibition (GI)” value in data set [1], in [6], in [7], in [11] and in data set [12] was “inactive” throughout. In addition, in data set [2], the IC50 entry was “Not Active”. The MFC result in data set [2] is “inactive”. For the same compound, the MIC result in data set [2] was “inactive”. In addition, the Activity in data set [3], in [4], in data set [5], in data set [8], in data set [9] and in data set [10] was > 10 µg/mL in each case.
`N[C@@H](Cc1c[nH]c2ccccc12)C(=O)N[C@@H](Cc1c[nH]c(-c2cccc3ccccc23)n1)C(=O)NCc1ccccc1`: the “growth inhibition (GI)” value in data set [1], in data set [6], in [7], in data set [11] and in [12] was “inactive” each time. In addition, the IC50 result in data set [2] was “Not Active”. Further, the MFC result in data set [2] was “inactive”. For the same compound, the MIC entry in data set [2] is “inactive”. Moreover, the Activity in data set [3], in data set [4], in data set [5], in [8], in data set [9] and in data set [10] was > 10 µg/mL in each case.
In the case of `COC(=O)[C@H](Cc1c[nH]c(-c2ccc(OC)cc2)n1)NC(=O)[C@H](Cc1c[nH]c2ccccc12)NC(=O)OC(C)(C)C`, the “growth inhibition (GI)” value in data set [1], in data set [6], in [7], in data set [11] and in data set [12] was “inactive” each time. The concentration for half-maximal inhibition (IC50) result in data set [2] is listed as “Not Active”. Also, the MFC result in [2] was “inactive”. Further, in [2], the MIC result is “inactive”. Further, the Activity in [3], in data set [4], in data set [5], in data set [8], in [9] and in [10] was > 10 µg/mL in each case.
Regarding `COc1ccc(-c2nc(C[C@H](NC(=O)[C@H](Cc3c[nH]c4ccccc34)NC(=O)OC(C)(C)C)C(=O)NCc3ccccc3)c[nH]2)cc1`, the “growth inhibition (GI)” value in [1], in data set [6], in [7], in data set [11] and in data set [12] was “inactive” in each case. Besides, the IC50 result in data set [2] is reported as “Not Active”. Moreover, the MFC result in data set [2] is “inactive”. Also, the MIC entry in data set [2] is “inactive”. Besides, the Activity in data set [3], in data set [4], in data set [5], in data set [8], in data set [9] and in [10] was > 10 µg/mL throughout.
`COC(=O)[C@H](CCCNC(=N)N)NC(=O)[C@H](Cc1c[nH]c(-c2ccc(OC)cc2)n1)NC(=O)OC(C)(C)C`: the “growth inhibition (GI)” value in data set [1], in data set [6], in data set [7], in data set [11] and in [12] was “inactive” in each case. In [2], the IC50 result is “Not Active”. In data set [2], the MFC result is “inactive”. The MIC entry in data set [2] was “inactive”. The Activity in data set [3], in data set [4], in data set [5], in [8], in [9] and in data set [10] was > 10 µg/mL in each case.
